These results are taken from ChEMBL document CHEMBL1795208 (J Med Chem, 2011).

What all share (format): functional, cell-based
The subject of one assay is MCF7. The assay is described as follows: Antiproliferative activity against human MCF7 cells expressing estrogen receptor after 72 hrs by MTS/PMS assay. The following applies: MCF7, 72 h. The procedure, abridged:
(§1)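 Cells kept in Advanced DMEM/F12 (1:1) with non-essential amino acids, 2 mM L-glutamine, penicillin, streptomycin and 10% FBS at 37 °C, 5% CO2. Seeded at 2000/well, attached overnight. Compound added in DMSO across a concentration range (1% DMSO final) for 72 h. Viable cells read by MTS/PMS and normalized to 1% DMSO controls (100%). IC50 taken from separate triplicate experiments.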

Assay [1] can be described thus: Antiproliferative activity against human androgen-dependent LNCaP-LN3 cells after 72 hrs by MTS/PMS assay. Conditions: LNCaP-LN3, 72 h. The procedure, abridged: as §1
The nature of assay [2]: Antiproliferative activity against human androgen-independent PC3MM2 cells after 72 hrs by MTS/PMS assay. Conditions: PC3MM2, 72 h. An outline of the steps: as §1
In another assay the test system is SK-BR-3. The assay is described as follows: Antiproliferative activity against human SKBR3 cells expressing HER2 after 72 hrs by MTS/PMS assay. The following applies: SK-BR-3, 72 h. The procedure, abridged: as §1

Consider `COc1cccc(-c2cc(C(=O)Nc3cc4ccc(OC5CN(C)C[C@@H](O)[C@H]5O)c(C)c4oc3=O)ccc2OC)c1` (some centres not stated), for which the IC50 – broadly, the concentration that inhibits the measured activity by half – was determined as 1.85 µM in the assay on MCF7, 0.59 µM in assay [1], 2.99 µM in assay [2] and 3.92 µM in the assay with SK-BR-3.

Regarding `COc1cccc(-c2cc(C(=O)Nc3cc4ccc(OCC(O)CO)c(OC)c4oc3=O)ccc2OC)c1` (configuration not stated), the IC50 is over 50 µM in the assay on MCF7, 0.96 µM in assay [1], 1.66 µM in assay [2] and over 50 µM in the assay on SK-BR-3.

With `COc1cccc(-c2cc(C(=O)Nc3cc4cc(OC)c(OCCCN(C)C)c(C)c4oc3=O)ccc2OC)c1`, the IC50 in the assay on MCF7 is 0.7 µM; in assay [1] it was 4.71 µM; in assay [2], 5.4 µM; in the assay with SK-BR-3, 0.49 µM.

Regarding `COc1cccc(-c2cc(C(=O)Nc3cc4cc(OC)c(OCCN(C)C)c(C)c4oc3=O)ccc2OC)c1`, the IC50 with MCF7 was determined as 1.29 µM; in assay [1], 6.28 µM; in assay [2] it was 4.87 µM; in the assay with SK-BR-3, 1.42 µM.

Consider `COc1cccc(-c2cc(C(=O)Nc3cc4cc(OC)c(O[C@H]5OCC[C@@H](O)[C@H]5O)c(C)c4oc3=O)ccc2OC)c1`, for which the IC50 in the assay with MCF7 amounted to 64.5 µM; in assay [1], 14.9 µM; in assay [2], 25.4 µM; with SK-BR-3 it was 12.5 µM.

Regarding `COc1cccc(-c2cc(C(=O)Nc3cc4ccc(OC(C)=O)c(OC)c4oc3=O)ccc2OC)c1`, the IC50 with MCF7 was 8.62 µM; in assay [1], 14.6 µM; in assay [2], 19.3 µM; in the assay on SK-BR-3, 20.5 µM.

As for `COc1cccc(-c2cc(C(=O)Nc3cc4cc(OC)c(O[C@@H]5C[C@H](O)CCO5)c(C)c4oc3=O)ccc2OC)c1`, the IC50 is over 100 µM with MCF7, 3.27 µM in assay [1], 2.35 µM in assay [2] and 1.37 µM in the assay with SK-BR-3.

In the case of `CNCCOc1c(OC)cc2cc(NC(=O)c3ccc(OC)c(-c4cccc(OC)c4)c3)c(=O)oc2c1C`, the IC50 in the assay with MCF7 is 6.23 µM; in assay [1], over 100 µM; in assay [2], 11.8 µM; in the assay with SK-BR-3, 3.15 µM.

Regarding `COc1cccc(-c2cc(C(=O)Nc3cc4ccc(OC5OC(C)(C)[C@H](OC)[C@@H](O)[C@H]5O)c(OC)c4oc3=O)ccc2OC)c1` (some centres not stated), the IC50 in the assay with MCF7 was found to be 9 µM; in assay [1], 0.11 µM; in assay [2], 1.44 µM; in the assay with SK-BR-3 it was 13.9 µM.

With `COc1cccc(-c2cc(C(=O)Nc3cc4cc(OC)c(O[C@H]5C[C@H](O)CCO5)c(C)c4oc3=O)ccc2OC)c1`, the IC50 in the assay with MCF7 is over 100 µM; in assay [1], 1.49 µM; in assay [2], 1.24 µM; in the assay on SK-BR-3 it was over 100 µM.

`CNCCOc1ccc2cc(NC(=O)c3ccc(OC)c(-c4cccc(OC)c4)c3)c(=O)oc2c1OC`: the concentration for half-maximal inhibition (IC50) with MCF7 came to 4.32 µM; in assay [1], 15.2 µM; in assay [2] it was 9.12 µM; with SK-BR-3, 3.6 µM.

On to `COc1cccc(-c2cc(C(=O)Nc3cc4ccc(O)c(OC)c4oc3=O)ccc2OC)c1`, for which the IC50 in the assay with MCF7 was 5.32 µM; in assay [1], 6.18 µM; in assay [2] it was over 100 µM; in the assay with SK-BR-3 it was over 100 µM.

Take `COc1cccc(-c2cc(C(=O)Nc3cc4ccc(O[C@@H]5OCC[C@@H](O)[C@H]5O)c(OC)c4oc3=O)ccc2OC)c1`: the IC50 in the assay with MCF7 turned out to be 17.5 µM; in assay [1], 2.29 µM; in assay [2] it was 10.7 µM; in the assay on SK-BR-3, 1.46 µM.

Consider `CNC(=O)Oc1ccc2cc(NC(=O)c3ccc(OC)c(-c4cccc(OC)c4)c3)c(=O)oc2c1OC`, for which the IC50 in the assay on MCF7 is 6.54 µM; in assay [1] it was 2.37 µM; in assay [2], 1.68 µM; with SK-BR-3, over 100 µM.

Turning to `COc1cccc(-c2cc(C(=O)Nc3cc4cc(OC)c(OC(C)=O)c(C)c4oc3=O)ccc2OC)c1`, the IC50 turned out to be 1.5 µM with MCF7, 1.05 µM in assay [1], 1.69 µM in assay [2] and 5.72 µM with SK-BR-3.

As to `COc1cccc(-c2cc(C(=O)Nc3cc4ccc(O[C@H]5C[C@H](O)CCO5)c(C)c4oc3=O)ccc2OC)c1`, the IC50 in the assay on MCF7 is over 100 µM; in assay [1] it was 3.11 µM; in assay [2], over 100 µM; in the assay on SK-BR-3 it was over 100 µM.

`COc1cccc(-c2cc(C(=O)Nc3cc4ccc(OP(=O)(OC)OC)c(OC)c4oc3=O)ccc2OC)c1`: the IC50 in the assay with MCF7 is over 100 µM; in assay [1], 6.58 µM; in assay [2] it was 11.5 µM; with SK-BR-3, 18.1 µM.

For the compound `COc1cccc(-c2cc(C(=O)Nc3cc4ccc(OC(=O)N(C)C)c(OC)c4oc3=O)ccc2OC)c1`, the IC50 is over 100 µM with MCF7, 15.7 µM in assay [1], 11.6 µM in assay [2] and over 100 µM in the assay on SK-BR-3.

Regarding `CNC(=O)Oc1ccc2cc(NC(=O)c3ccc(OC)c(-c4cccc(OC)c4)c3)c(=O)oc2c1C`, the IC50 with MCF7 was determined as 1.72 µM; in assay [1] it was 3.75 µM; in assay [2], 5.22 µM; with SK-BR-3, 2.4 µM.

Turning to `COc1cccc(-c2cc(C(=O)Nc3cc4ccc(OC5CN(C(C)=O)C[C@@H](O)[C@H]5O)c(C)c4oc3=O)ccc2OC)c1` (some centres not stated), the IC50 was determined as 9.18 µM with MCF7, 0.71 µM in assay [1], 2.22 µM in assay [2] and 10.8 µM with SK-BR-3.

Take `COc1cccc(-c2cc(C(=O)Nc3cc4ccc(OS(C)(=O)=O)c(C)c4oc3=O)ccc2OC)c1`: the IC50 with MCF7 is 8.85 µM; in assay [1], 20 µM; in assay [2] it was over 100 µM; in the assay with SK-BR-3, 7.33 µM.

Turning to `COc1c(OCCCN(C)C)ccc2cc(NC(=O)c3cc4ccccc4[nH]3)c(=O)oc12`, the IC50 is 1.41 µM in the assay on MCF7, 4.71 µM in assay [1], 8.95 µM in assay [2] and 1.5 µM in the assay with SK-BR-3.

With `COc1cccc(-c2cc(C(=O)Nc3cc4cc(OC)c(OC5OC(C)(C)[C@H](OC)[C@@H](O)[C@H]5O)c(C)c4oc3=O)ccc2OC)c1` (some centres not stated), the IC50 was over 100 µM with MCF7, 26.6 µM in assay [1], over 100 µM in assay [2] and 58.8 µM in the assay with SK-BR-3.

Consider `Cc1c(OC2CCN(C)CC2)ccc2cc(NC(=O)c3cc4ccccc4[nH]3)c(=O)oc12`, for which the IC50 stood at 0.57 µM with MCF7, 11.8 µM in assay [1], 11.4 µM in assay [2] and 0.48 µM in the assay on SK-BR-3.

In the case of `COc1cccc(-c2cc(C(=O)Nc3cc4cc(OC)c(O[C@@H]5OCC[C@@H](O)[C@H]5O)c(C)c4oc3=O)ccc2OC)c1`, the IC50 stood at 9.5 µM in the assay with MCF7, 12.8 µM in assay [1], 24 µM in assay [2] and 7.18 µM in the assay on SK-BR-3.

On to `COc1cccc(-c2cc(C(=O)Nc3cc4ccc(OP(=O)(OC)OC)c(C)c4oc3=O)ccc2OC)c1`, for which the IC50 was over 100 µM with MCF7, 3.65 µM in assay [1], over 100 µM in assay [2] and over 100 µM with SK-BR-3.

As to `COc1cccc(-c2cc(C(=O)Nc3cc4ccc(O[C@@H]5O[C@H](CO)C[C@@H](O)[C@H]5O)c(OC)c4oc3=O)ccc2OC)c1`, the half-maximal inhibitory concentration (IC50) in the assay on MCF7 was found to be 14.3 µM; in assay [1], 6.78 µM; in assay [2], 17.9 µM; in the assay with SK-BR-3, 11.8 µM.

On to `COc1cccc(-c2cc(C(=O)Nc3cc4ccc(OC5CCN(C)CC5)c(C)c4oc3=O)ccc2OC)c1`, for which the IC50 in the assay on MCF7 is 1.51 µM; in assay [1] it was 4.12 µM; in assay [2] it was 3.13 µM; with SK-BR-3 it was 1.34 µM.

As for `COc1cccc(-c2cc(C(=O)Nc3cc4ccc(OCCCN(C)C)c(C)c4oc3=O)ccc2OC)c1`, the IC50 in the assay with MCF7 amounted to 0.5 µM; in assay [1], 37.5 µM; in assay [2], 12.8 µM; in the assay with SK-BR-3 it was 0.6 µM.

Regarding `COc1cccc(-c2cc(C(=O)Nc3cc4ccc(OC(N)=O)c(OC)c4oc3=O)ccc2OC)c1`, the half-inhibitory concentration (IC50) in the assay with MCF7 was 5.56 µM; in assay [1] it was 4.83 µM; in assay [2] it was over 100 µM; in the assay on SK-BR-3, 76.8 µM.

Consider `COc1cccc(-c2cc(C(=O)Nc3cc4ccc(O)c(C)c4oc3=O)ccc2OC)c1`, for which the half-maximal inhibitory concentration (IC50) with MCF7 was determined as 6.93 µM; in assay [1], 3.21 µM; in assay [2] it was 5.36 µM; in the assay on SK-BR-3, 8.88 µM.

Take `COc1cccc(-c2cc(C(=O)Nc3cc4cc(OC)c(OC(N)=O)c(C)c4oc3=O)ccc2OC)c1`: the IC50 is 6.29 µM in the assay with MCF7, 3.55 µM in assay [1], 2.62 µM in assay [2] and 6.83 µM with SK-BR-3.

As to `COc1cccc(-c2cc(C(=O)Nc3cc4ccc(OS(=O)(=O)c5ccc(C)cc5)c(C)c4oc3=O)ccc2OC)c1`, the IC50 with MCF7 is over 100 µM; in assay [1] it was 0.58 µM; in assay [2] it was over 100 µM; in the assay on SK-BR-3, over 100 µM.

Regarding `COc1cccc(-c2cc(C(=O)Nc3cc4ccc(OC(N)=O)c(C)c4oc3=O)ccc2OC)c1`, the IC50 in the assay with MCF7 was determined as 1.16 µM; in assay [1], 2.61 µM; in assay [2], 6.37 µM; in the assay with SK-BR-3, 3.02 µM.

Regarding `COc1cccc(-c2cc(C(=O)Nc3cc4ccc(OC(=O)N(C)C)c(C)c4oc3=O)ccc2OC)c1`, the IC50 with MCF7 is 74.4 µM; in assay [1], 5.4 µM; in assay [2], over 100 µM; in the assay with SK-BR-3, 39.9 µM.

With `COc1cccc(-c2cc(C(=O)Nc3cc4cc(OC)c(O[C@@H]5O[C@H](CO)C[C@@H](O)[C@H]5O)c(C)c4oc3=O)ccc2OC)c1`, the IC50 is 3.37 µM in the assay on MCF7, 4.66 µM in assay [1], 5.9 µM in assay [2] and 9.45 µM with SK-BR-3.

In the case of `COc1cccc(-c2cc(C(=O)Nc3cc4cc(OC)c(OP(=O)(OC)OC)c(C)c4oc3=O)ccc2OC)c1`, the IC50 with MCF7 was found to be 24.2 µM; in assay [1] it was 1.36 µM; in assay [2] it was 31.3 µM; in the assay on SK-BR-3 it was 26.5 µM.

For the compound `COc1cccc(-c2cc(C(=O)Nc3cc4ccc(OCCN(C)C)c(OC)c4oc3=O)ccc2OC)c1`, the IC50 in the assay on MCF7 is 3.08 µM; in assay [1] it was 5.22 µM; in assay [2], 6.2 µM; in the assay on SK-BR-3 it was 1.77 µM.
